Experimental data published in ChEMBL document CHEMBL1151801, “Synthesis of new indeno[1,2-e]pyrimido[4,5-b][1,4]diazepine-5,11-diones as potential antitumor agents” (2008).
Activity calls are given as the source filed them.

Key:
[1] = tested on: K562; test: Antitumor activity against human K562 cells after 48 hrs by SRB assay; assay type: functional; settings: K562, 48 h
In short: (§1)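 NCI in vitro human tumor cell line screen. Cells were exposed continuously to compound for 48 h at five concentration levels (100, 10, 1.0, 0.1 and 0.01). Growth was estimated by sulforhodamine B protein staining. GI50 is the concentration giving a 50% reduction in net protein increase relative to control cells over the incubation.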

[2] = tested on: OVCAR-8; test: Antitumor activity against human OVCAR8 cells after 48 hrs by SRB assay; assay type: functional; settings: OVCAR-8, 48 h; in short: as §1
[3] = tested on: COLO 205; test: Antitumor activity against human COLO205 cells after 48 hrs by SRB assay; assay type: functional; settings: COLO 205, 48 h; in short: as §1
[4] = tested on: NCI-H226; test: Antitumor activity against human NCI-H226 cells after 48 hrs by SRB assay; assay type: functional; settings: NCI-H226, 48 h; in short: as §1
[5] = tested on: NCI-H522; test: Antitumor activity against human NCI-H522 cells after 48 hrs by SRB assay; assay type: functional; settings: NCI-H522, 48 h; in short: as §1
[6] = tested on: OVCAR-3; test: Antitumor activity against human OVCAR-3 cells after 48 hrs by SRB assay; assay type: functional; settings: OVCAR-3, 48 h; in short: as §1
[7] = tested on: SNB-75; test: Antitumor activity against human SNB75 cells after 48 hrs by SRB assay; assay type: functional; settings: SNB-75, 48 h; in short: as §1
[8] = tested on: SF-539; test: Antitumor activity against human SF539 cells after 48 hrs by SRB assay; assay type: functional; settings: SF-539, 48 h; in short: as §1
[9] = tested on: SK-OV-3; test: Antitumor activity against human SKOV3 cells after 48 hrs by SRB assay; assay type: functional; settings: SK-OV-3, 48 h; in short: as §1
[10] = tested on: 786-0; test: Antitumor activity against human 786-0 cells after 48 hrs by SRB assay; assay type: functional; settings: 786-0, 48 h; in short: as §1
[11] = tested on: HL-60(TB); test: Antitumor activity against human HL-60(TB) cells after 48 hrs by SRB assay; assay type: functional; settings: HL-60, 48 h; in short: as §1
[12] = Antitumor activity against human […] cells after 48 hrs by SRB assay; assay type: functional; in short: as §1
[13] = tested on: DU-145; test: Antitumor activity against human DU145 cells after 48 hrs by SRB assay; assay type: functional; settings: DU-145, 48 h; in short: as §1
[14] = tested on: CCRF-CEM; test: Antitumor activity against human CCRF-CEM cells after 48 hrs by SRB assay; assay type: functional; in short: as §1
[15] = tested on: ACHN; test: Antitumor activity against human ACHN cells after 48 hrs by SRB assay; assay type: functional; in short: as §1
[16] = tested on: HOP-92; test: Antitumor activity against human HOP92 cells after 48 hrs by SRB assay; assay type: functional; settings: HOP-92, 48 h; in short: as §1
[17] = tested on: IGROV-1; test: Antitumor activity against human IGROV1 cells after 48 hrs by SRB assay; assay type: functional; settings: IGROV-1, 48 h; in short: as §1
[18] = tested on: EKVX; test: Antitumor activity against human EKVX cells after 48 hrs by SRB assay; assay type: functional; in short: as §1
[19] = tested on: NCI-H23; test: Antitumor activity against human NCI-H23 cells after 48 hrs by SRB assay; assay type: functional; settings: NCI-H23, 48 h; in short: as §1
[20] = tested on: SF-268; test: Antitumor activity against human SF268 cells after 48 hrs by SRB assay; assay type: functional; settings: SF-268, 48 h; in short: as §1
[21] = tested on: HOP-62; test: Antitumor activity against human HOP62 cells after 48 hrs by SRB assay; assay type: functional; settings: HOP-62, 48 h; in short: as §1
[22] = tested on: A498; test: Antitumor activity against human A498 cells after 48 hrs by SRB assay; assay type: functional; settings: A498, 48 h; in short: as §1
[23] = Antitumor activity against human Hs 578T cells after 48 hrs by SRB assay; assay type: functional; in short: as §1
[24] = tested on: HCC 2998; test: Antitumor activity against human HCC2998 cells after 48 hrs by SRB assay; assay type: functional; settings: HCC 2998, 48 h; in short: as §1
[25] = tested on: NCI60; test: Antitumor activity against human NCI60 cells at 1 uM; assay type: functional, cell-based
[26] = tested on: SW-620; test: Antitumor activity against human SW620 cells after 48 hrs by SRB assay; assay type: functional; settings: SW-620, 48 h
In short: (§2)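 NCI in vitro human tumor cell line screen. Continuous 48 h drug exposure at five concentrations (100, 10, 1.0, 0.1 and 0.01 µM). Cell growth estimated by sulforhodamine B protein staining. GI50 defined as the concentration giving 50% reduction in net protein increase versus control cells over the incubation.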

[27] = tested on: MDA-MB-231; test: Antitumor activity against human MDA-MB-231 cells after 48 hrs by SRB assay; assay type: functional; settings: MDA-MB-231, 48 h; in short: as §1
[28] = tested on: SR; test: Antitumor activity against human SR cells after 48 hrs by SRB assay; assay type: functional; in short: as §1
[29] = tested on: HT-29; test: Antitumor activity against human HT-29 cells after 48 hrs by SRB assay; assay type: functional; settings: HT-29, 48 h; in short: as §1
[30] = tested on: HCT-15; test: Antitumor activity against human HCT15 cells after 48 hrs by SRB assay; assay type: functional; settings: HCT-15, 48 h; in short: as §1
[31] = tested on: U-251; test: Antitumor activity against human U251 cells after 48 hrs by SRB assay; assay type: functional; settings: U-251, 48 h; in short: as §2
[32] = tested on: HCT-116; test: Antitumor activity against human HCT116 cells after 48 hrs by SRB assay; assay type: functional; settings: HCT-116, 48 h; in short: as §1
[33] = tested on: NCI-H322M; test: Antitumor activity against human NCI-H322M cells after 48 hrs by SRB assay; assay type: functional; in short: as §1
[34] = tested on: T47D; test: Antitumor activity against human T47D cells after 48 hrs by SRB assay; assay type: functional; in short: as §2
[35] = tested on: OVCAR-4; test: Antitumor activity against human OVCAR4 cells after 48 hrs by SRB assay; assay type: functional; settings: OVCAR-4, 48 h; in short: as §1
[36] = tested on: CAKI-1; test: Antitumor activity against human Caki1 cells after 48 hrs by SRB assay; assay type: functional; settings: CAKI-1, 48 h; in short: as §1
[37] = tested on: UO-31; test: Antitumor activity against human UO31 cells after 48 hrs by SRB assay; assay type: functional; settings: UO-31, 48 h; in short: as §2
[38] = tested on: KM12; test: Antitumor activity against human KM12 cells after 48 hrs by SRB assay; assay type: functional; settings: KM12, 48 h; in short: as §1
[39] = read-out: LC50 (the source's name)

Compound: CSc1nc2c(c(=O)[nH]1)NC1=C(C(=O)c3ccccc31)C(c1ccccc1)N2 (stereo not given)
- GI50 [1]: 1.27 µM
- LC50 [1]: > 100 µM
- GI50 [2]: 19.1 µM
- LC50 (concentration causing 50% net cell kill) [2]: > 100 µM
- GI50 [3]: 3.53 µM
- CC50 [3, 39]: > 100 µM
- GI50 [4]: 4.2 µM
- LC50 [4]: > 100 µM
- GI50 [5]: 1.41 µM
- CC50 [5, 39]: > 100 µM
- GI50 [6]: 2.12 µM
- CC50 [6, 39]: 46.4 µM
- GI50 [7]: 1.27 µM
- LC50 [7]: > 100 µM
- GI50 [8]: 2.84 µM
- LC50 (concentration killing 50% of cells) [8]: > 100 µM
- GI50 [9]: 7.65 µM
- LC50 (concentration killing 50% of cells) [9]: > 100 µM
- GI50 [10]: 6.44 µM
- CC50 [10, 39]: > 100 µM
- GI50 [11]: 2.51 µM
- LC50 [11]: > 100 µM
- GI50 [12]: 3.01 µM
- LC50 [12]: > 100 µM
- GI50 [13]: 13.4 µM
- CC50 [13, 39]: > 100 µM
- GI50 [14]: 5.92 µM
- CC50 [14, 39]: > 100 µM
- GI50 [15]: 3.73 µM
- CC50 [15, 39]: > 100 µM
- GI50 [16]: 12 µM
- LC50 [16]: > 100 µM
- GI50 [17]: 4.54 µM
- CC50 [17, 39]: > 100 µM
- GI50 [18]: 12.8 µM
- CC50 [18, 39]: > 100 µM
- GI50 [19]: 5.82 µM
- LC50 [19]: > 100 µM
- GI50 [20]: 4.55 µM
- CC50 [20, 39]: > 100 µM
- GI50 [21]: 5.37 µM
- CC50 [21, 39]: > 100 µM
- GI50 [22]: 2 µM
- LC50 [22]: > 100 µM
- GI50 [23]: 2.1 µM
- CC50 [23, 39]: > 100 µM
- GI50 [24]: 6.75 µM
- CC50 [24, 39]: > 100 µM
- Activity [25]: Active
- GI50 [26]: 2.92 µM
- LC50 [26]: > 100 µM
- GI50 [27]: 4.09 µM
- LC50 (lethal concentration, 50% net cell kill) [27]: > 100 µM
- GI50 [28]: 1.51 µM
- LC50 (concentration killing 50% of cells) [28]: > 100 µM
- GI50 [29]: 2.97 µM
- LC50 [29]: > 100 µM
- GI50 [30]: 2.8 µM
- LC50 (concentration killing 50% of starting cells) [30]: > 100 µM
- GI50 [31]: 3.52 µM
- CC50 [31, 39]: > 100 µM
- GI50 [32]: 4.21 µM
- LC50 (50% lethal concentration) [32]: > 100 µM
- GI50 [33]: 13.5 µM
- CC50 [33, 39]: > 100 µM
- GI50 [34]: 4.61 µM
- CC50 [34, 39]: > 100 µM
- GI50 [35]: 5.62 µM
- CC50 [35, 39]: > 100 µM
- GI50 [36]: 2.18 µM
- LC50 [36]: > 100 µM
- GI50 [37]: 5.23 µM
- CC50 [37, 39]: > 100 µM
- GI50 [38]: 2.27 µM
- CC50 [38, 39]: > 100 µM
